Converted amounts (≈) assume the structure as drawn.
Legend:
[1] = Solubility of the compound at pH 7.4 after 18 hrs by UV spectrometry; assay type: physicochemical; conditions: buffer
Procedure, shortened: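 10 mM DMSO stocks diluted 100-fold in system solution buffer pH 7.4 and held 18 h at room temperature. Filtered, diluted 1:1 with isopropanol and measured by UV (230–500 nm). Compared against a 600-fold diluted reference in buffer/isopropanol. Triplicates.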

[2] = Half life in mouse liver microsomes; assay type: ADME, Microsome
Procedure, shortened: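 Mouse liver microsomes at 0.6381 mg/mL protein in 0.1 M potassium phosphate pH 7.4 with EDTA. Reaction started with NADPH regenerating system at 37°C; six time points including 0, triplicate wells. Quenched in cold acetonitrile with warfarin internal standard, analysed by LC–MS. Half-life from a first-order least-squares fit.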

[3] = Half life in human liver microsomes; assay type: ADME, Microsome
[4] = Apparent permeability of the compound from apical to basal side of human Caco2 cells at 50 umol/L after 2 hrs by UPLC/MS analysis; assay type: ADME, cell-based; conditions: Caco-2
Procedure, shortened: (§1)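 Caco-2 monolayers grown 7 days on Transwell inserts, washed with HBSS/HEPES pH 7.4. Compound at 50 µmol/L added apically or basolaterally, then 2 h at 37°C. Receiver side sampled and quantified by UPLC/MS. Papp = (dQ/dt)/(A×C0), triplicates.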

[5] = Apparent permeability of the compound from basal to apical side of human Caco2 cells at 50 umol/L after 2 hrs by UPLC/MS analysis; assay type: ADME, cell-based; conditions: Caco-2; procedure, shortened: as §1
[6] = Plasma protein binding in mouse at 10 uM after 4 hrs by LC/MS analysis; assay type: ADME, cell-free; conditions: read-out: PPB (converted)
Procedure, shortened: (§2)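 Compound at 10 µM (0.1% DMSO) in mouse or human plasma. Rapid equilibrium dialysis (MWCO 8K) against DPBS pH 7.4, 4 h at 37°C with orbital shaking. Both chambers matrix-matched, precipitated with acetonitrile containing warfarin internal standard, quantified by LC–MS. %Free = buffer/plasma × 100; %Bound = 100 − %Free.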

[7] = Plasma protein binding in human at 10 uM after 4 hrs by LC/MS analysis; assay type: ADME, cell-free; conditions: read-out: PPB (converted); procedure, shortened: as §2
[8] = tested on: Staphylococcus aureus; assay: Antibacterial activity against Staphylococcus aureus ATCC 29213 after overnight incubation by microbroth dilution technique; assay type: functional
Procedure, shortened: (§3)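 Two-fold serial broth dilutions per CLSI; inoculum about 10^5 CFU/mL; top final drug concentration 200 µg/mL; incubated aerobically overnight at 37°C. MIC read visually as the lowest concentration with no visible growth.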

[9] = tested on: Streptococcus pyogenes; assay: Antibacterial activity against Streptococcus pyogenes ATCC 700294 after overnight incubation by microbroth dilution technique; assay type: functional; procedure, shortened: as §3
[10] = tested on: Bacillus anthracis; assay: Antibacterial activity against Bacillus anthracis Sterne 34F2 after overnight incubation by microbroth dilution technique; assay type: functional
Procedure, shortened: (§4)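 Non-mycobacterial strains: two-fold serial dilutions in broth by CLSI microbroth dilution. Inoculum about 10^5 cfu/mL; top final drug concentration 200 µg/mL. Aerobic incubation at 37°C overnight. MIC read visually as the lowest concentration with no visible growth.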

[11] = tested on: Escherichia coli; assay: Antibacterial activity against Escherichia coli K12 after overnight incubation by microbroth dilution technique; assay type: functional; conditions: K-12; procedure, shortened: as §4
[12] = Cmax in Sprague-Dawley rat at 10 mg/kg, iv; assay type: ADME, organism-based; set-up: dose 10 mg/kg, route intravenous; conditions: in vivo
Procedure, shortened: (§5)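 Rats, n=5, given 10 mg/kg IV via femoral vein catheter. Vehicle was 2% ethanol/saline or 30% DMSO/30% propylene glycol/20% PEG 3000/20% saline, depending on compound. Plasma sampled 0–48 h and urine collected in intervals to 48 h; both assayed by LC-MS/MS after acetonitrile precipitation. Non-compartmental analysis: CL = dose/AUC0-∞; fe = cumulative unchanged urinary amount/dose.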

[13] = AUC (0 to infinity) in Sprague-Dawley rat at 10 mg/kg, iv; assay type: ADME, organism-based; set-up: time infinity, dose 10 mg/kg, route intravenous; conditions: plasma; procedure, shortened: as §5
[14] = Half life in Sprague-Dawley rat at 10 mg/kg, iv; assay type: ADME, organism-based; set-up: dose 10 mg/kg, route intravenous; conditions: in vivo; procedure, shortened: as §5
[15] = Clearance in Sprague-Dawley rat at 10 mg/kg, iv; assay type: ADME, organism-based; set-up: dose 10 mg/kg, route intravenous; conditions: in vivo; procedure, shortened: as §5
[16] = Volume of distribution in Sprague-Dawley rat at 10 mg/kg, iv; assay type: ADME, organism-based; set-up: dose 10 mg/kg, route intravenous; conditions: in vivo; procedure, shortened: as §5
[17] = Drug excretion in Sprague-Dawley rat urine at 10 mg/kg, iv; assay type: ADME, organism-based; set-up: dose 10 mg/kg, route intravenous; conditions: read-out: Drug excretion; procedure, shortened: as §5
[18] = tested on: Rattus norvegicus; assay: Oral bioavailability in Sprague-Dawley rat at 100 mg/kg; assay type: ADME, organism-based; conditions: in vivo
Procedure, shortened: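 Fasted rats, n=5, dosed 100 mg/kg by oral gavage. Vehicle was 2% methanol, 60:40 PEG 3000/water or 10% vitamin E TPGS, depending on compound. Plasma sampled to 48 h and assayed by LC-MS/MS. F = (AUCoral×DoseIV)/(AUCIV×Doseoral), referenced to 10 mg/kg IV.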

[19] = tested on: Vero; assay: Cytotoxicity against african green monkey Vero cells after 72 hrs by MTT assay; assay type: cell-based; conditions: Chlorocebus sabaeus
Procedure, shortened: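 Vero cells in DMEM with 10% FBS, seeded at ~10% confluency and left to adhere overnight. Two-fold serial dilutions applied for 72 h at 37°C, 5% CO2. MTT read-out at 570 nm after overnight solubilization.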

[20] = tested on: Rattus norvegicus; assay: Toxicity in Sprague-Dawley rat assessed as seizures at 10 mg/kg, iv; assay type: organism-based; set-up: dose 10 mg/kg, route intravenous; conditions: in vivo
Procedure, shortened: (§6)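 Observed during rat IV pharmacokinetic study (n=5). Single 10 mg/kg dose via femoral vein catheter, flushed with heparinized locking solution. Vehicle was 2% ethanol/saline or 30% DMSO/30% propylene glycol/20% PEG 3000/20% saline. Animals followed with serial blood sampling to 48 h.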

[21] = tested on: Rattus norvegicus; assay: Toxicity in Sprague-Dawley rat assessed as mortality at 10 mg/kg, iv; assay type: organism-based; set-up: dose 10 mg/kg, route intravenous; conditions: in vivo; procedure, shortened: as §6
[22] = tested on: Rattus norvegicus; assay: Toxicity in Sprague-Dawley rat assessed as mortality at 100 mg/kg, po; assay type: organism-based; set-up: dose 100 mg/kg, route oral; conditions: in vivo
Procedure, shortened: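 Observed during rat oral pharmacokinetic study (n=5). Overnight-fasted animals, water ad libitum, received 100 mg/kg by oral gavage. Vehicle was compound-dependent: 2% methanol (sonicated), 60:40 PEG 3000/water, or 10% vitamin E TPGS. Animals followed with sampling to 48 h.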

[23] = Oral bioavailability in rat; assay type: ADME, organism-based; conditions: in vivo
[24] = Cmax in rat at 10 mg/kg, iv; assay type: ADME, organism-based; set-up: dose 10 mg/kg, route intravenous; conditions: in vivo
Procedure, shortened: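 Rats (n=5) given 10 mg/kg IV via femoral vein catheter. Vehicle was 2% ethanol/saline or 30% DMSO/30% propylene glycol/20% PEG 3000/20% saline, depending on compound. Serial plasma sampled 0–48 h and assayed by LC-MS/MS after acetonitrile precipitation. Cmax read by visual inspection of the concentration–time curve.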

[25] = AUC (0 to infinity) in rat at 10 mg/kg, iv; assay type: ADME, organism-based; set-up: time infinity, dose 10 mg/kg, route intravenous; conditions: plasma; procedure, shortened: as §5
[26] = species on record: Rattus norvegicus; assay: Half life in rat; assay type: ADME, organism-based; conditions: in vivo
[27] = species on record: Rattus norvegicus; assay: Clearance in rat; assay type: ADME, organism-based; conditions: in vivo
[28] = Volume of distribution in rat; assay type: ADME, organism-based; conditions: in vivo
Procedure, shortened: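 Plasma concentration–time data from rats (n=5) after IV 10 mg/kg or oral 100 mg/kg. Samples taken 0.25–48 h and measured by LC-MS/MS. Non-compartmental analysis; Vd calculated as AUMC0-∞ × dose divided by the square of AUC0-∞.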

[29] = Drug excretion in rat urine; assay type: ADME; conditions: read-out: Drug excretion
[30] = tested on: Mycobacterium tuberculosis; assay: Antitubercular activity against Mycobacterium tuberculosis after 7 to 14 days by microbroth dilution technique; assay type: functional
Procedure, shortened: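 M. tuberculosis: CLSI microbroth dilution using two-fold serial drug dilutions in broth. Inoculum about 10^6 CFU/mL; top final concentration 200 µg/mL. Incubated aerobically at 37°C for 7 or 14 days. MIC taken as the lowest concentration preventing visible growth by eye.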

[31] = Efflux ratio of apparent permeability from basal to apical side to apical to basal side of human Caco2 cells; conditions: Caco-2
[32] = tested on: Streptococcus pneumoniae; assay: Antibacterial activity against Streptococcus pneumoniae DAW27 after overnight incubation by microbroth dilution technique; assay type: functional; procedure, shortened: as §3
[33] = tested on: Enterococcus faecalis; assay: Antibacterial activity against Enterococcus faecalis ATCC 3186 after overnight incubation by microbroth dilution technique; assay type: functional; procedure, shortened: as §3
[34] = tested on: Bacillus subtilis; assay: Antibacterial activity against Bacillus subtilis ATCC 23857 after overnight incubation by microbroth dilution technique; assay type: functional; procedure, shortened: as §4

Structure (SMILES)	half-life [2]	half-life [3]	Papp A→B at 2 h, 50 µM [4]	Papp B→A at 2 h, 50 µM [5]	fraction unbound at 4 h, 10 µM [6]	MIC [8]	MIC [9]	MIC [10]	MIC [11]	Cmax [12]	AUC(0-inf) [13]	half-life [14]	clearance [15]	Vd [16]	dose excreted [17]	F [18]	IC50 [19]	Activity [20]	Activity [21]	Activity [22]	further results
O=[N+]([O-])c1ccc(C2=NOC(c3ccc(N4CCOCC4)nc3)C2)o1 (stereo not given)	1.23 h	3.37 h	6.47 ×10⁻⁶ cm/s	14.2 ×10⁻⁶ cm/s	0.047	12.5 µg/mL (≈ 36.3 µM)	25 µg/mL (≈ 72.6 µM)	25 µg/mL (≈ 72.6 µM)	> 200 µg/mL	2730 ng/mL	3360 ng·h/mL	0.72 h	50.3 mL/min/kg	2.86 L/kg	0.02%	47.9%	3.2 µg/mL (≈ 9.29 µM)	Non-toxic	Non-toxic	Non-toxic	solubility at 18 h ([1]; pH 7.4): 14.1 µg/mL (≈ 40.9 µM); fraction unbound at 4 h, 10 µM [7]: 0.033
CC1COc2c(N3CCN(C)CC3)c(F)cc3c(=O)c(C(=O)O)cn1c23 (stereo not given) [OFLOXACIN]	–	–	–	–	–	–	–	–	–	–	–	–	–	–	–	–	–	–	–	–	bioavailability [23]: 78%; Cmax [24]: 10900 ng/mL; AUC(0-inf) [25]: 6100 ng·h/mL; t1/2 [26]: 1.5 h; CL [27]: 14.3 mL/min/kg; Vd [28]: 0.99 L/kg; dose excreted [29]: 46%
O=[N+]([O-])c1ccc(C2=NOC(c3ccc(N4CCCCC4)cc3)C2)o1 (stereo not given)	0.78 h	0.47 h	7.61 ×10⁻⁶ cm/s	10.3 ×10⁻⁶ cm/s	0.012	12.5 µg/mL (≈ 36.6 µM)	100 µg/mL (≈ 293 µM)	> 200 µg/mL	> 200 µg/mL	2280 ng/mL	2750 ng·h/mL	2.79 h	62.8 mL/min/kg	10.9 L/kg	0%	29.4%	2.5 µg/mL (≈ 7.32 µM)	Non-toxic	Non-toxic	Non-toxic	MIC [30]: 6 µg/mL (≈ 17.6 µM); solubility ([1]; pH 7.4, 18 h): 1.1 µg/mL (≈ 3.22 µM); efflux ratio [31]: 1.35; MIC [32]: 200 µg/mL (≈ 586 µM); MIC [33]: > 200 µg/mL; MIC [34]: 50 µg/mL (≈ 146 µM)

From ChEMBL document CHEMBL2146426, “Antitubercular nitrofuran isoxazolines with improved pharmacokinetic properties” (Bioorg Med Chem, 2012)
